From ChEMBL document CHEMBL5661984, “Allosteric ligands for the pharmacologically dark receptors GPR68 and GPR65” (Nature, 2015)
Calls of active or inactive are those of the source. The calls are words filed in the database; no cut-off is given here.

Key:
[1] = molecular target: T1, G-protein coupled receptor 68 (Homo sapiens, UniProt Q15743); experiment: Binding affinity to GPR68 expressed in human HEK293T cells assessed as cAMP production in presence of H+ proton by Split-luciferase based luminescence counter analysis; assay type: cell-based; details: filed as positive allosteric modulator
T1 sequence (Q15743 whole entry): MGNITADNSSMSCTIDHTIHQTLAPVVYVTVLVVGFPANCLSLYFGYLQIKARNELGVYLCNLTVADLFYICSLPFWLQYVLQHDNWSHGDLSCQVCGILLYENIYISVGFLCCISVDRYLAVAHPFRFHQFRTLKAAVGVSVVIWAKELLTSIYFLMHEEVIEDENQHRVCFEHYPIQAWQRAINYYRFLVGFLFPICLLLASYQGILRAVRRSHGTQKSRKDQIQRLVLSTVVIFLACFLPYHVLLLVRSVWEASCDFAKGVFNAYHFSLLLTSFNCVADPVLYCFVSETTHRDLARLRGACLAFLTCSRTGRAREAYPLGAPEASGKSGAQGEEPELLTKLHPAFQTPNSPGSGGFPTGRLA
Summary of the method: (§1)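 Proton concentration-response of GPR68 (wild type or E160A/K/Q, R189L/M, H269F mutants) in transiently transfected HEK293-T cells. Read-out: GloSensor cAMP, with luciferin loading 90 min at 37°C at pH 8.4. Run with and without increasing modulator concentrations; 20 min at room temperature before luminescence. Proton KA fixed to the proton EC50 without modulator. KB, τA, α, β fitted globally with an operational allosteric model. n=4.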

[2] = molecular target: T1, G-protein coupled receptor 68; experiment: Positive allosteric modulator activity at GPR68 expressed in human HEK293T cells assessed as cAMP production in presence of H+ proton by Split-luciferase based luminescence counter analysis (reference value: 26.4 to 43.8 %); assay type: functional, cell-based; summary of the method: as §1
[3] = molecular target: T1, G-protein coupled receptor 68; experiment: Positive allosteric modulator activity at GPR68 expressed in human HEK293T cells assessed as cAMP production in presence of H+ proton by Split-luciferase based luminescence counter analysis (reference value: 6.53 to 6.72); assay type: functional, cell-based
[4] = molecular target: G-protein coupled receptor 65 (Homo sapiens, UniProt Q8IYL9); experiment: Antagonist activity against GPR65 (unknown origin) transfected in human HEK293T cells incubated for 15 mins by luminescence counter analysis; assay type: functional, cell-based; details: filed as antagonist
Sequence of G-protein coupled receptor 65 (Q8IYL9 whole entry): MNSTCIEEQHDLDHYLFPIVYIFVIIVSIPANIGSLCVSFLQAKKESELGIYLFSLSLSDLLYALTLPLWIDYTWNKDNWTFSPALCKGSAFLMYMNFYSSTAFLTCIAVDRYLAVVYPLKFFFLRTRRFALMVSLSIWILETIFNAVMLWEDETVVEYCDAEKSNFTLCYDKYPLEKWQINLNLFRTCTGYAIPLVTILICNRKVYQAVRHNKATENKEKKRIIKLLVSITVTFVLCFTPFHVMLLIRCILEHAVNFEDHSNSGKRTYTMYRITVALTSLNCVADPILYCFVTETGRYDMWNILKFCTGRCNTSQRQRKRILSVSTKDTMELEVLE
Summary of the method: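 GloSensor split-luciferase cAMP assay. HEK293-T cells transiently co-transfected with GPR65 (wild type or the D153A, R187L, F242A or Y272A mutant) and GloSensor 7A reporter. Cells plated in DMEM with 1% dialyzed FBS for at least 6 h, then loaded with luciferin (4 mM, in drug buffer pH 8.4) for 90 min at 37°C. Compounds added at set pH in HBSS with 10 mM HEPES/10 mM MES, with TAPS for higher pH. Luminescence read after about 20 min at room temperature. Data normalized to buffer basal and fitted to a 4-parameter logistic.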

[5] = molecular target: C-X-C chemokine receptor type 4 (Homo sapiens) (UniProt P61073); experiment: Agonist activity against CXCR4 receptor (unknown origin) transfected in human HEK293T cells at 10 uM incubated for 15 mins in presence of CXCL12 by luminescence counter analysis; assay type: functional, cell-based
Sequence of C-X-C chemokine receptor type 4 (Homo sapiens) (P61073 whole entry): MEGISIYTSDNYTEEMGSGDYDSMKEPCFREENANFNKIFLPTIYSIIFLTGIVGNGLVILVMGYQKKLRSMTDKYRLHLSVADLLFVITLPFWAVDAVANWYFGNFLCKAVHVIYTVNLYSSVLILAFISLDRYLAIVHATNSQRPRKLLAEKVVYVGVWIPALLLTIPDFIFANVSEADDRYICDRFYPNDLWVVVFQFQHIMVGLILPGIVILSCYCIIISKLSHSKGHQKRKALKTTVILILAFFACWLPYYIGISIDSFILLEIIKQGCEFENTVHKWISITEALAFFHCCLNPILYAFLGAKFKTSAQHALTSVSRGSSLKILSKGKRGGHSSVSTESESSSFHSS
Summary of the method: (§2)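 HEK293-T cells transiently transfected with CXCR4 and the GloSensor cAMP reporter, plated in DMEM with 1% dialyzed FBS. Test compound at 10 μM in 20 mM HEPES/HBSS, pH 7.4, 15 min at room temperature. Agonist mode: luciferin (4 mM final) plus 200 nM isoproterenol added, 20 min. Antagonist mode: compound 10 min, then reference agonist at EC80 for 10 min, then luciferin/isoproterenol. Luminescence read. CXCL12 (1 or 3 μM) is the agonist control and AMD3100 (10 μM) the antagonist control. n=2.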

[6] = molecular target: C-X-C chemokine receptor type 4 (Homo sapiens) (UniProt P61073); experiment: Antagonist activity against CXCR4 receptor (unknown origin) transfected in human HEK293T cells at 10 uM incubated for 15 mins in presence of AMD3100 by luminescence counter analysis; assay type: functional, cell-based; summary of the method: as §2
[7] = filed as positive allosteric modulator

Compound | pKb [1] | also measured
O=C1N[C@H](c2ccccc2[N+](=O)[O-])c2c(-c3ccccc3)n[nH]c21 | 5.48 | Emax [2, 7]: 50.8%; EC50 [3]: 186 nM
Nc1nc(NCc2cccc(F)c2)nc(-c2cccc(F)c2N)n1 | 3.88 | –
Nc1nc(NCc2cc[nH]n2)nc(-c2ccccc2CO)n1 | 5.17 | –
O=C1N[C@H](c2cccc([N+](=O)[O-])c2)c2c(-c3ccco3)n[nH]c21 | 4.42 | Emax [2, 7]: 60.3%; EC50 [3]: 107 nM
CCCCNc1c(C(=O)OCC)c(C)nc2c1cnn2CC | 5.2 | –
O=C(Nc1nc(-c2ccc3c(c2)OCCO3)cs1)c1csnn1 | – | Activity [4]: Active
Nc1nc(NCc2ccccc2)nc(-c2ccc(F)c(F)c2)n1 | 5.69 | Emax [2, 7]: 68.8%; EC50 [3]: 91.2 nM
O=C1CCc2cc(-c3csc(NC(=O)c4ccc(-c5ccccc5F)o4)n3)ccc2N1 | – | Activity [4]: Active
Nc1nc(NCc2cccc(F)c2)nc(-c2ccc(F)c(F)c2CO)n1 | 4.01 | –
Nc1nc(-c2ccc(Cl)c(Cl)c2)c(-c2ccncc2)s1 | 7.51 | –
O=C1CN=C(c2ccccc2)c2cc(Cl)ccc2N1 | – | Activity [5]: inactive; Activity [6]: inactive
Nc1nc(NCc2ccccc2)nc(-c2ccccc2N)n1 | 5.22 | Emax [2, 7]: 50.2%; EC50 [3]: 63.1 nM
CC(=O)c1cccc(-c2nc(N)nc(Nc3ccc(C)cc3)n2)c1 | 6.31 | Emax [2, 7]: 67.3%; EC50 [3]: 57.5 nM
Nc1nc(NCCc2ccccc2)nc(-c2ccccc2CO)n1 | 5.43 | –
Nc1nc(NCCCc2ccccc2)nc(-c2ccccc2CO)n1 | 5.75 | –
Nc1nc(NCc2ccccc2F)nc(-c2ccc(F)cc2N)n1 | 4.23 | –
COc1ccc(-c2nc(N)nc(NCc3ccccc3)n2)c(CO)c1 | 4.43 | –
O=C1CN=C(c2ccccc2Cl)c2cc([N+](=O)[O-])ccc2N1 | – | Activity [5]: inactive; Activity [6]: inactive
Nc1nc(NCc2cccc(F)c2)nc(-c2cc(F)c(F)cc2N)n1 | 4.66 | –
COc1ccc(CNc2nc(N)nc(-c3ccccc3CO)n2)cc1 | 4.35 | –
Nc1nc(NCc2ccccc2)nc(-c2ccc(CO)cc2)n1 | 4.93 | –
Nc1nc(NCc2ccccc2)nc(-c2ccc(F)c(F)c2CO)n1 | 3.84 | –
Nc1nc(NCc2ccccc2F)nc(-c2cccc(F)c2N)n1 | 4.11 | –
Nc1nc(NCc2ccccc2F)nc(-c2cc(F)c(F)cc2N)n1 | 4.93 | –
Cc1ccc(-c2nc(N)nc(NCc3ccccc3)n2)c2cccnc12 | 4.92 | Emax [2]: 31%; EC50 [3]: 95.5 nM
Nc1nc(NCc2cccc(F)c2)nc(-c2ccc(F)cc2N)n1 | 3.68 | –
OC1CCC(Nc2nc(-c3ccccc3)nc3[nH]ccc23)CC1 (configuration not stated) | 6.2 | –
COc1cc([C@H]2NC(=O)c3[nH]nc(-c4ccco4)c32)ccc1O | 5.17 | Emax [2, 7]: 46.9%; EC50 [3]: 158 nM
O=C1CN=C(c2ccccc2F)c2cc(Cl)ccc2N1 | – | Activity [5]: inactive; Activity [6]: inactive
Nc1nc(NCCCCc2ccccc2)nc(-c2ccccc2CO)n1 | 5.82 | –
